# Activity calls are given as the source filed them. The rule behind the calls is not given here.
# Legend:
# [1] = system: KG-1; experiment: Cytotoxicity against human KG-1 cells assessed as maximum cell growth inhibition incubated for 72 hrs by MTS assay relative to control; assay type: functional
# Summary of the method: (§1)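 Cells from the 20-line panel were seeded the day before dosing, then exposed to compound for 72 h. MTS was added, followed by 4 h at 37 °C, and absorbance was read. Nine serial 3.16-fold dilutions were tested, top 198 μM, in duplicate. MI% is the maximum inhibitory effect across the tested concentration range.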
# [2] = system: MV4-11; experiment: Cytotoxicity against human MV4-11 cells assessed as maximum cell growth inhibition incubated for 72 hrs by MTS assay relative to control; assay type: functional; summary of the method: as §1
# [3] = biological target: T1, Adenosine deaminase (Bos taurus, UniProt P56658); experiment: Metabolic stability assessed as bovine recombinant adenosine deaminase-mediated 3'-deoxyinosine metabolite formation by measuring shift in maximum absorption at 62.5 uM measured upto 2 hrs by UV absorption spectra based analysis; assay type: ADME; details: cattle
# T1 sequence (P56658 whole entry): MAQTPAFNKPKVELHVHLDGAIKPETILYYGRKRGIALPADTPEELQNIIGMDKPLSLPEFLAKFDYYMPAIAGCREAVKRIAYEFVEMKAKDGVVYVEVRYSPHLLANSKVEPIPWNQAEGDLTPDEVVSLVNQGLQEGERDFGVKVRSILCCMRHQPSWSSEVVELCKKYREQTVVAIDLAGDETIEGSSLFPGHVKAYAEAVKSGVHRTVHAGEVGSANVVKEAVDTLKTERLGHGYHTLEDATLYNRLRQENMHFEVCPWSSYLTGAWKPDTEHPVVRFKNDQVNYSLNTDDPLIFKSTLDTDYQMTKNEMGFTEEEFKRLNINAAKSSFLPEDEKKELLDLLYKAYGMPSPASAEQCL
# [4] = system: RL; experiment: Potency index, ratio of 3'-Deoxyadenosine LC50 to test compound LC50 for cytotoxicity against human RL cells assessed as cell death incubated for 72 hrs by MTS assay; assay type: functional
# [5] = system: HL-60; experiment: Potency index, ratio of 3'-Deoxyadenosine LC50 to test compound LC50 for cytotoxicity against human HL-60 cells assessed as cell death incubated for 72 hrs by MTS assay; assay type: functional
# [6] = system: K562; experiment: Potency index, ratio of 3'-Deoxyadenosine LC50 to test compound LC50 for cytotoxicity against human K562 cells assessed as cell death incubated for 72 hrs by MTS assay; assay type: functional
# [7] = system: Jurkat; experiment: Potency index, ratio of 3'-Deoxyadenosine LC50 to test compound LC50 for cytotoxicity against human Jurkat cells assessed as cell death incubated for 72 hrs by MTS assay; assay type: functional
# [8] = system: CCRF-CEM; experiment: Potency index, ratio of 3'-Deoxyadenosine LC50 to test compound LC50 for cytotoxicity against human CCRF-CEM cells assessed as cell death incubated for 72 hrs by MTS assay; assay type: functional
# [9] = Prodrug conversion in human CCRF-CEM cells assessed as fold increase in 3'-dATP level at 50 uM incubated for 2 hrs by LC-MS/MS analysis relative to 3'-Deoxyadenosine; assay type: ADME, cell-based
# [10] = Prodrug conversion in human K562 cells assessed as fold increase in 3'-dATP level at 50 uM incubated for 2 hrs by LC-MS/MS analysis relative to 3'-Deoxyadenosine; assay type: ADME, cell-based; details: k562, 2 h
# [11] = Prodrug conversion in human HL-60 cells assessed as fold increase in 3'-dATP level at 50 uM incubated for 2 hrs by LC-MS/MS analysis relative to 3'-Deoxyadenosine; assay type: ADME, cell-based; details: hl-60, 2 h
# [12] = Prodrug conversion in human RL cells assessed as fold increase in 3'-dATP level at 50 uM incubated for 2 hrs by LC-MS/MS analysis relative to 3'-Deoxyadenosine; assay type: ADME, cell-based
# [13] = system: CCRF-CEM; experiment: Cytotoxicity against deoxynucleotidyl transferase-positive human CCRF-CEM cells assessed as cell death preincubated with adenosine deaminase inhibitor, EHNA for 5 mins followed by compound addition and […]; assay type: functional, cell-based
# [14] = system: RL; experiment: Cytotoxicity against deoxynucleotidyl transferase-negative human RL cells assessed as cell death preincubated with adenosine deaminase inhibitor, EHNA for 5 mins followed by compound addition and […]; assay type: functional, cell-based
# [15] = system: RL; experiment: Cytotoxicity against deoxynucleotidyl transferase-negative human RL cells assessed as cell death preincubated with adenosine kinase inhibitor, A-134974 for 5 mins followed by compound addition and […]; assay type: functional, cell-based
# [16] = Prodrug activation assessed as Saccharomyces cerevisiae carboxypeptidase Y-mediated (2R)-2-(((((2S,4R,5R)-5-(6-amino-9H-purin-9-yl)-4-hydroxytetrahydrofuran-2-yl)methoxy)(hydroxy)phosphoryl)amino)propanoic acid formation at 5 mg measured over 1 hr by 31P-NMR analysis
# Summary of the method: (§2)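 Prodrug (5 mg) in acetone-d6 with trizma buffer pH 7.6, with a t = 0 31P NMR (202 MHz) reference taken first. Carboxypeptidase Y stock (50 units/mL in trizma pH 7.6) added. 31P NMR spectra recorded over time to follow intermediate and aminoacyl phosphoramidate signals.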
# [17] = Prodrug activation assessed as Saccharomyces cerevisiae carboxypeptidase Y-mediated (2R)-2-(((((2S,4R,5R)-5-(6-amino-9H-purin-9-yl)-4-hydroxytetrahydrofuran-2-yl)methoxy)(phenoxy)phosphoryl)amino)propanoic acid formation at 5 mg measured for 4 mins by 31P-NMR analysis; summary of the method: as §2
# [18] = Stability in human plasma assessed as reduction in parent compound concentration at 20 uM measured upto 4 hrs by UPLC-MS/MS analysis; assay type: ADME, cell-free
# [19] = Stability in human plasma assessed as reduction in parent compound concentration at 20 uM incubated for 4 hrs in presence of adenosine deaminase inhibitor, EHNA by UPLC-MS/MS analysis; assay type: ADME, cell-free
# [20] = Drug concentration in mouse plasma at 20 uM measured after 30 sec by UPLC-MS/MS analysis; assay type: ADME, cell-free
# [21] = Drug concentration in human plasma at 20 uM measured after 30 sec by UPLC-MS/MS analysis; assay type: ADME, cell-free
# [22] = Drug metabolism in mouse plasma assessed as metabolite formation by measuring reduction in parent compound concentration at 20 uM incubated for 24 hrs in presence of adenosine deaminase inhibitor, EHNA by UPLC/MS/MS analysis; assay type: ADME, cell-free
# [23] = system: Leukemic stem cell; experiment: Cytotoxicity against human leukemic stem cells (Lin-/CD34+/CD38-/CD123+) in myeloid leukemia cell line KG-1a assessed as preferential cell killing incubated for 72 hrs
# [24] = system: Leukemic stem cell; experiment: Cytotoxicity against human leukemic stem cells (Lin-/CD34+/CD38-/CD123+) in myeloid leukemia cell line KG-1a assessed as reduction in LSC population at >1 uM incubated for 72 hrs
# [25] = biological target: T1, Adenosine deaminase; experiment: Metabolic stability assessed as bovine recombinant adenosine deaminase-mediated 3'-deoxyinosine metabolite formation by measuring shift in maximum absorption at 62.5 uM measured after 2 mins by UV absorption spectra based analysis; assay type: ADME; details: cattle
# Summary of the method: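 Bovine recombinant ADA suspension was diluted in phosphate buffer, pH 7.4, and filtered at 0.2 μm. Substrate at 62.5 μM was added to 17 μL of the ADA solution. UV spectra were scanned at 220–350 nm, 2 nm resolution, every 0.1 min for 10 min to 12 h, with an ADA-only blank subtracted. The read-out is the shift of the 265 nm maximum.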
# [26] = Stability in human plasma assessed as reduction in parent compound concentration at 20 uM measured after 4 hrs by UPLC-MS/MS analysis; assay type: ADME, cell-free
# Summary of the method: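 Human plasma, with or without 1 μM EHNA as ADA inhibitor, was spiked with 20 μM compound at 37 °C/5% CO2. Samples were quenched in methanol, 1:3 sample:methanol, kept 30 min on ice and centrifuged. The supernatant was dried, reconstituted in 10% acetonitrile and quantified by UPLC-MS/MS over time.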
# [27] = system: CCRF-CEM; experiment: Cytotoxicity against human CCRF-CEM cells assessed as cell death incubated for 72 hrs by MTS assay; assay type: functional; details: read-out: LC50 (the source's name)
# Summary of the method: (§3)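 Contracted MTS assay. Cells seeded the day before treatment and exposed 72 h to nine serial concentrations (3.16-fold steps, top 198 μM), tested in duplicate. MTS added, then 4 h at 37 °C and absorbance read. LC50 is the concentration killing 50% of cells. MI% is the maximum inhibition over the tested range.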
# [28] = system: CCRF-CEM; experiment: Cytotoxicity against human CCRF-CEM cells assessed as maximum cell growth inhibition incubated for 72 hrs by MTS assay relative to control; assay type: functional; summary of the method: as §1
# [29] = system: HL-60; experiment: Cytotoxicity against human HL-60 cells assessed as cell death incubated for 72 hrs by MTS assay; assay type: functional; details: read-out: LC50 (the source's name); summary of the method: as §3
# [30] = system: HL-60; experiment: Cytotoxicity against human HL-60 cells assessed as maximum cell growth inhibition incubated for 72 hrs by MTS assay relative to control; assay type: functional; summary of the method: as §1
# [31] = system: KG-1; experiment: Cytotoxicity against human KG-1 cells assessed as cell death incubated for 72 hrs by MTS assay; assay type: functional; summary of the method: as §3
# [32] = system: MOLT-4; experiment: Cytotoxicity against human MOLT-4 cells assessed as cell death incubated for 72 hrs by MTS assay; assay type: functional; details: read-out: LC50 (the source's name); summary of the method: as §3
# [33] = system: MOLT-4; experiment: Cytotoxicity against human MOLT-4 cells assessed as maximum cell growth inhibition incubated for 72 hrs by MTS assay relative to control; assay type: functional; summary of the method: as §1
# [34] = system: K562; experiment: Cytotoxicity against human K562 cells assessed as cell death incubated for 72 hrs by MTS assay; assay type: functional; details: read-out: LC50 (the source's name); summary of the method: as §3
# [35] = system: K562; experiment: Cytotoxicity against human K562 cells assessed as maximum cell growth inhibition incubated for 72 hrs by MTS assay relative to control; assay type: functional; summary of the method: as §1
# [36] = system: HepG2; experiment: Cytotoxicity against human HepG2 cells assessed as cell death incubated for 72 hrs by MTS assay; assay type: functional; details: read-out: LC50 (the source's name); summary of the method: as §3
# [37] = system: HepG2; experiment: Cytotoxicity against human HepG2 cells assessed as maximum cell growth inhibition incubated for 72 hrs by MTS assay relative to control; assay type: functional; summary of the method: as §1
# [38] = system: MCF7; experiment: Cytotoxicity against human MCF7 cells assessed as cell death incubated for 72 hrs by MTS assay; assay type: functional; details: read-out: LC50 (the source's name); summary of the method: as §3
# [39] = system: MCF7; experiment: Cytotoxicity against human MCF7 cells assessed as maximum cell growth inhibition incubated for 72 hrs by MTS assay relative to control; assay type: functional; summary of the method: as §1
compound,measurement,setting,value
C[C@H](N[P@@](=O)(OC[C@@H]1C[C@@H](O)[C@H](n2cnc3c(N)ncnc32)O1)Oc1ccccc1)C(=O)OCc1ccccc1,Imax,[1],90%
CC(=O)O[C@H]1C(=O)[C@@]2(C)[C@H]([C@H](OC(=O)c3ccccc3)[C@]3(O)C[C@H](OC(=O)[C@H](O)[C@@H](NC(=O)c4ccccc4)c4ccccc4)C(C)=C1C3(C)C)[C@]1(OC(C)=O)CO[C@@H]1C[C@@H]2O [PACLITAXEL],Imax,[1],89%
C[C@H](N[P@](=O)(OC[C@@H]1C[C@@H](O)[C@H](n2cnc3c(N)ncnc32)O1)Oc1ccccc1)C(=O)OCc1ccccc1,Imax,[2],100%
C[C@H](NP(=O)(OC[C@@H]1C[C@@H](O)[C@H](n2cnc3c(N)ncnc32)O1)Oc1ccccc1)C(=O)OCc1ccccc1 (some centres not stated) [FOSDESDENOSINE SIPALABENAMIDE],Stability,[3],Stable
same,RatioLC50,[4],3
same,RatioLC50,[5],3
same,RatioLC50,[6],3
same,RatioLC50,[7],200
same,RatioLC50,[8],3
same,fold change (FC),[9],3
same,fold change (FC),[10],3
same,fold change (FC),[11],3
same,fold change (FC),[12],3
same,Activity,[13],Active
same,Activity,[14],Active
same,Activity,[15],Active
same,Drug metabolism,[16],Metabolite_Detected
same,Drug metabolism,[17],Metabolite_Detected
same,Stability,[18],Stable
same,Stability,[19],Stable
same,"concentration at 0.5 min, 20 µM",[20],0.5 ng/mL
same,"concentration at 0.5 min, 20 µM",[21],10000 ng/mL
same,Drug metabolism,[22],Metabolite_Detected
same,Activity,[23],Active
same,Activity,[24],Active
Nc1ncnc2c1ncn2[C@@H]1O[C@H](CO)C[C@H]1O [CORDYCEPIN],Stability,[25],Unstable
same,Stability,[26],Unstable
same,Activity,[24],Active
CCOC(=O)CCc1ccccc1OP(=O)(N[C@@H](C)C(=O)OCc1ccccc1)OC[C@@H]1C[C@@H](O)[C@H](n2cnc3c(N)ncnc32)O1 (some centres not stated),Imax,[1],69%
same,fold change (FC),[9],2
same,fold change (FC),[10],2
same,fold change (FC),[11],2
same,fold change (FC),[12],2
Nc1ncnc2c1ncn2[C@@H]1O[C@H](COP(=O)(NCC(=O)OCc2ccccc2)Oc2ccccc2)C[C@H]1O (some centres not stated),CC50,[27],14.9 µM
same,Imax,[28],94%
same,CC50,[29],45.2 µM
same,Imax,[30],82%
same,LC50,[31],136.56 µM
same,Imax,[1],65%
same,CC50,[32],3.55 µM
same,Imax,[33],93%
same,CC50,[34],15.4 µM
same,Imax,[35],92%
same,CC50,[36],142 µM
same,Imax,[37],59%
same,CC50,[38],15.5 µM
same,Imax,[39],87%
